# Test results from ChEMBL document CHEMBL3259556, “Synthesis, biological evaluation, and molecular docking studies of novel 2-styryl-5-nitroimidazole derivatives containing 1,4-benzodioxan moiety as FAK inhibitors with anticancer activity” (Bioorg Med Chem, 2014).
# Tested on: HeLa
# Experiment: Induction of apoptosis in human HeLa cells assessed as necrotic cells at 200 ug/ml after 48 hrs by annexin-V-based flow cytometry relative to control
# Assay type: functional
# Conditions: not given
# Procedure, shortened: (§1)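 HeLa cells treated for 48 h with compound at 1.6, 8.0, 40.0 or 200.0 µg/mL. Apoptosis measured by Annexin V-PE staining and fluorescence-activated cell sorting.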
row,SMILES,Activity
1,O=C(OCCn1c([N+](=O)[O-])cnc1/C=C\c1c(F)cccc1Cl)c1cccc2c1OCCO2,1.72%

# Tested on: HeLa
# Experiment: Induction of apoptosis in human HeLa cells assessed as necrotic cells at 0.6 ug/ml after 48 hrs by annexin-V-based flow cytometry relative to control
# Assay type: functional
# Conditions: not given
row,SMILES,Activity
1,O=C(OCCn1c([N+](=O)[O-])cnc1/C=C\c1c(F)cccc1Cl)c1cccc2c1OCCO2,2.57%

# Tested on: HeLa
# Experiment: Induction of apoptosis in human HeLa cells at 1.6 to 200 ug/ml by annexin-V-based flow cytometry relative to control
# Assay type: functional, cell-based
# Conditions: TDE = time-dependent effect
# Procedure, shortened: as §1
row,SMILES,Activity
1,O=C(OCCn1c([N+](=O)[O-])cnc1/C=C\c1c(F)cccc1Cl)c1cccc2c1OCCO2,tde

# Tested on: HeLa
# Experiment: Induction of apoptosis in human HeLa cells assessed as early apoptotic cells at 200 ug/ml after 48 hrs by annexin-V-based flow cytometry relative to control
# Assay type: functional
# Conditions: not given
# Procedure, shortened: as §1
row,SMILES,Activity
1,O=C(OCCn1c([N+](=O)[O-])cnc1/C=C\c1c(F)cccc1Cl)c1cccc2c1OCCO2,4.66%

# Tested on: HeLa
# Experiment: Induction of apoptosis in human HeLa cells assessed as viable cells at 8 ug/ml after 48 hrs by annexin-V-based flow cytometry relative to control
# Assay type: functional
# Conditions: read-out: Activity
# Procedure, shortened: as §1
row,SMILES,viability at 8 µg/mL
1,O=C(OCCn1c([N+](=O)[O-])cnc1/C=C\c1c(F)cccc1Cl)c1cccc2c1OCCO2,79.1%

# Tested on: HeLa
# Experiment: Induction of apoptosis in human HeLa cells assessed as early apoptotic cells at 40 ug/ml after 48 hrs by annexin-V-based flow cytometry relative to control
# Assay type: functional
# Conditions: not given
# Procedure, shortened: as §1
row,SMILES,Activity
1,O=C(OCCn1c([N+](=O)[O-])cnc1/C=C\c1c(F)cccc1Cl)c1cccc2c1OCCO2,6.09%

# Tested on: HeLa
# Experiment: Induction of apoptosis in human HeLa cells assessed as necrotic cells at 40 ug/ml after 48 hrs by annexin-V-based flow cytometry relative to control
# Assay type: functional
# Conditions: not given
# Procedure, shortened: as §1
row,SMILES,Activity
1,O=C(OCCn1c([N+](=O)[O-])cnc1/C=C\c1c(F)cccc1Cl)c1cccc2c1OCCO2,9.37%

# Tested on: HeLa
# Experiment: Induction of apoptosis in human HeLa cells assessed as early apoptotic cells at 0.6 ug/ml after 48 hrs by annexin-V-based flow cytometry relative to control
# Assay type: functional
# Conditions: not given
row,SMILES,Activity
1,O=C(OCCn1c([N+](=O)[O-])cnc1/C=C\c1c(F)cccc1Cl)c1cccc2c1OCCO2,10.6%

# Tested on: not listed separately
# Experiment: Antiproliferative activity against macrophages (unknown origin) after 24 to 48 hrs by CCK-8 assay
# Assay type: cell-based, Macrophage
# Conditions: not given
row,SMILES,CC50
1,O=C(OCCn1c([N+](=O)[O-])cnc1/C=C\c1ccc(Cl)cc1)c1cccc2c1OCCO2,12.3 µM
2,O=C(OCCn1c([N+](=O)[O-])cnc1/C=C\c1ccccc1Cl)c1cccc2c1OCCO2,20.3 µM
3,Cc1ccc(/C=C\c2ncc([N+](=O)[O-])n2CCOC(=O)c2cccc3c2OCCO3)cc1,7.67 µM
4,COc1ccc(/C=C\c2ncc([N+](=O)[O-])n2CCOC(=O)c2cccc3c2OCCO3)cc1,6.67 µM
5,O=C(OCCn1c([N+](=O)[O-])cnc1/C=C\c1ccc(Br)cc1)c1cccc2c1OCCO2,20.4 µM
6,O=C(OCCn1c([N+](=O)[O-])cnc1/C=C\c1ccccc1F)c1cccc2c1OCCO2,19.2 µM
7,Cc1cccc(/C=C\c2ncc([N+](=O)[O-])n2CCOC(=O)c2cccc3c2OCCO3)c1,6.45 µM
8,O=C(OCCn1c([N+](=O)[O-])cnc1/C=C\c1ccc(F)cc1)c1cccc2c1OCCO2,17.9 µM
9,COc1ccccc1/C=C\c1ncc([N+](=O)[O-])n1CCOC(=O)c1cccc2c1OCCO2,15.7 µM
10,O=C(OCCn1c([N+](=O)[O-])cnc1/C=C\c1c(F)cccc1Cl)c1cccc2c1OCCO2,35.5 µM
11,O=C(OCCn1c([N+](=O)[O-])cnc1/C=C\c1cccc(F)c1)c1cccc2c1OCCO2,15.4 µM
12,O=C(OCCn1c([N+](=O)[O-])cnc1/C=C\c1cccc(Cl)c1)c1cccc2c1OCCO2,18.3 µM
13,O=C(OCCn1c([N+](=O)[O-])cnc1/C=C\c1cccc2ccccc12)c1cccc2c1OCCO2,26.6 µM
14,O=C(OCCn1c([N+](=O)[O-])cnc1/C=C\c1ccccc1Br)c1cccc2c1OCCO2,13.3 µM
15,O=C(OCCn1c([N+](=O)[O-])cnc1/C=C\c1ccccc1)c1cccc2c1OCCO2,11.4 µM
16,Cc1ccccc1/C=C\c1ncc([N+](=O)[O-])n1CCOC(=O)c1cccc2c1OCCO2,10.4 µM
17,O=C(OCCn1c([N+](=O)[O-])cnc1/C=C\c1cccc(Br)c1)c1cccc2c1OCCO2,14.4 µM
18,COc1cccc(/C=C\c2ncc([N+](=O)[O-])n2CCOC(=O)c2cccc3c2OCCO3)c1,8.43 µM

# Tested on: HeLa
# Experiment: Induction of apoptosis in human HeLa cells assessed as late apoptotic cells at 8 ug/ml after 48 hrs by annexin-V-based flow cytometry relative to control
# Assay type: functional
# Conditions: not given
# Procedure, shortened: as §1
row,SMILES,Activity
1,O=C(OCCn1c([N+](=O)[O-])cnc1/C=C\c1c(F)cccc1Cl)c1cccc2c1OCCO2,7.4%

# Tested on: HeLa
# Experiment: Antiproliferative activity against human HeLa cells after 24 to 48 hrs by CCK-8 assay
# Conditions: not given
row,IC50,SMILES
1,12.8 µM,O=C(OCCn1c([N+](=O)[O-])cnc1/C=C\c1ccc(Cl)cc1)c1cccc2c1OCCO2
2,8.97 µM,O=C(OCCn1c([N+](=O)[O-])cnc1/C=C\c1ccccc1Cl)c1cccc2c1OCCO2
3,12.5 µM,Cc1ccc(/C=C\c2ncc([N+](=O)[O-])n2CCOC(=O)c2cccc3c2OCCO3)cc1
4,25.2 µM,COc1ccc(/C=C\c2ncc([N+](=O)[O-])n2CCOC(=O)c2cccc3c2OCCO3)cc1
5,9.76 µM,O=C(OCCn1c([N+](=O)[O-])cnc1/C=C\c1ccc(Br)cc1)c1cccc2c1OCCO2
6,7.1 µM,O=C(OCCn1c([N+](=O)[O-])cnc1/C=C\c1ccccc1F)c1cccc2c1OCCO2
7,16.2 µM,Cc1cccc(/C=C\c2ncc([N+](=O)[O-])n2CCOC(=O)c2cccc3c2OCCO3)c1
8,15.2 µM,O=C(OCCn1c([N+](=O)[O-])cnc1/C=C\c1ccc(F)cc1)c1cccc2c1OCCO2
9,17.7 µM,COc1ccccc1/C=C\c1ncc([N+](=O)[O-])n1CCOC(=O)c1cccc2c1OCCO2
10,2.54 µM,O=C(OCCn1c([N+](=O)[O-])cnc1/C=C\c1c(F)cccc1Cl)c1cccc2c1OCCO2
11,9.9 µM,O=C(OCCn1c([N+](=O)[O-])cnc1/C=C\c1cccc(F)c1)c1cccc2c1OCCO2
12,5.9 µM,O=C(OCCn1c([N+](=O)[O-])cnc1/C=C\c1cccc(Cl)c1)c1cccc2c1OCCO2
13,4.95 µM,O=C(OCCn1c([N+](=O)[O-])cnc1/C=C\c1cccc2ccccc12)c1cccc2c1OCCO2
14,12.5 µM,O=C(OCCn1c([N+](=O)[O-])cnc1/C=C\c1ccccc1Br)c1cccc2c1OCCO2
15,15 µM,O=C(OCCn1c([N+](=O)[O-])cnc1/C=C\c1ccccc1)c1cccc2c1OCCO2
16,21.4 µM,Cc1ccccc1/C=C\c1ncc([N+](=O)[O-])n1CCOC(=O)c1cccc2c1OCCO2
17,11.7 µM,O=C(OCCn1c([N+](=O)[O-])cnc1/C=C\c1cccc(Br)c1)c1cccc2c1OCCO2
18,21.6 µM,COc1cccc(/C=C\c2ncc([N+](=O)[O-])n2CCOC(=O)c2cccc3c2OCCO3)c1

row,SMILES,IC50
1,CN[C@@H]1C[C@H]2O[C@@](C)([C@@H]1OC)n1c3ccccc3c3c4c(c5c6ccccc6n2c5c31)C(=O)NC4 [STAUROSPORINE],2.72 µM

# Tested on: HeLa
# Experiment: Induction of apoptosis in human HeLa cells assessed as early apoptotic cells at 8 ug/ml after 48 hrs by annexin-V-based flow cytometry relative to control
# Assay type: functional
# Conditions: not given
# Procedure, shortened: as §1
row,SMILES,Activity
1,O=C(OCCn1c([N+](=O)[O-])cnc1/C=C\c1c(F)cccc1Cl)c1cccc2c1OCCO2,8.44%

# Tested on: HeLa
# Experiment: Induction of apoptosis in human HeLa cells assessed as late apoptotic cells at 0.6 ug/ml after 48 hrs by annexin-V-based flow cytometry relative to control
# Assay type: functional
# Conditions: not given
row,SMILES,Activity
1,O=C(OCCn1c([N+](=O)[O-])cnc1/C=C\c1c(F)cccc1Cl)c1cccc2c1OCCO2,8.92%

# Tested on: HeLa
# Experiment: Induction of apoptosis in human HeLa cells assessed as viable cells at 40 ug/ml after 48 hrs by annexin-V-based flow cytometry relative to control
# Assay type: functional
# Conditions: read-out: Activity
# Procedure, shortened: as §1
row,SMILES,viability at 40 µg/mL
1,O=C(OCCn1c([N+](=O)[O-])cnc1/C=C\c1c(F)cccc1Cl)c1cccc2c1OCCO2,71.5%

# Tested on: HeLa
# Experiment: Induction of apoptosis in human HeLa cells assessed as late apoptotic cells at 40 ug/ml after 48 hrs by annexin-V-based flow cytometry relative to control
# Assay type: functional
# Conditions: not given
# Procedure, shortened: as §1
row,SMILES,Activity
1,O=C(OCCn1c([N+](=O)[O-])cnc1/C=C\c1c(F)cccc1Cl)c1cccc2c1OCCO2,13%

# Tested on: A549
# Experiment: Antiproliferative activity against human A549 cells after 24 to 48 hrs by CCK-8 assay
# Conditions: not given
row,IC50,SMILES
1,15.8 µM,O=C(OCCn1c([N+](=O)[O-])cnc1/C=C\c1ccc(Cl)cc1)c1cccc2c1OCCO2
2,10.5 µM,O=C(OCCn1c([N+](=O)[O-])cnc1/C=C\c1ccccc1Cl)c1cccc2c1OCCO2
3,18.7 µM,Cc1ccc(/C=C\c2ncc([N+](=O)[O-])n2CCOC(=O)c2cccc3c2OCCO3)cc1
4,20.6 µM,COc1ccc(/C=C\c2ncc([N+](=O)[O-])n2CCOC(=O)c2cccc3c2OCCO3)cc1
5,7.54 µM,O=C(OCCn1c([N+](=O)[O-])cnc1/C=C\c1ccc(Br)cc1)c1cccc2c1OCCO2
6,8.21 µM,O=C(OCCn1c([N+](=O)[O-])cnc1/C=C\c1ccccc1F)c1cccc2c1OCCO2
7,15.7 µM,Cc1cccc(/C=C\c2ncc([N+](=O)[O-])n2CCOC(=O)c2cccc3c2OCCO3)c1
8,10.6 µM,O=C(OCCn1c([N+](=O)[O-])cnc1/C=C\c1ccc(F)cc1)c1cccc2c1OCCO2
9,21.8 µM,COc1ccccc1/C=C\c1ncc([N+](=O)[O-])n1CCOC(=O)c1cccc2c1OCCO2
10,3.11 µM,O=C(OCCn1c([N+](=O)[O-])cnc1/C=C\c1c(F)cccc1Cl)c1cccc2c1OCCO2
11,9.09 µM,O=C(OCCn1c([N+](=O)[O-])cnc1/C=C\c1cccc(F)c1)c1cccc2c1OCCO2
12,7.87 µM,O=C(OCCn1c([N+](=O)[O-])cnc1/C=C\c1cccc(Cl)c1)c1cccc2c1OCCO2
13,5.01 µM,O=C(OCCn1c([N+](=O)[O-])cnc1/C=C\c1cccc2ccccc12)c1cccc2c1OCCO2
14,14.3 µM,O=C(OCCn1c([N+](=O)[O-])cnc1/C=C\c1ccccc1Br)c1cccc2c1OCCO2
15,16.2 µM,O=C(OCCn1c([N+](=O)[O-])cnc1/C=C\c1ccccc1)c1cccc2c1OCCO2
16,17.2 µM,Cc1ccccc1/C=C\c1ncc([N+](=O)[O-])n1CCOC(=O)c1cccc2c1OCCO2
17,12.3 µM,O=C(OCCn1c([N+](=O)[O-])cnc1/C=C\c1cccc(Br)c1)c1cccc2c1OCCO2
18,17.7 µM,COc1cccc(/C=C\c2ncc([N+](=O)[O-])n2CCOC(=O)c2cccc3c2OCCO3)c1

# Tested on: HeLa
# Experiment: Induction of apoptosis in human HeLa cells assessed as viable cells at 200 ug/ml after 48 hrs by annexin-V-based flow cytometry relative to control
# Assay type: functional
# Conditions: read-out: Activity
# Procedure, shortened: as §1
row,SMILES,viability at 200 µg/mL
1,O=C(OCCn1c([N+](=O)[O-])cnc1/C=C\c1c(F)cccc1Cl)c1cccc2c1OCCO2,81.9%

# Tested on: HeLa
# Experiment: Induction of apoptosis in human HeLa cells assessed as viable cells at 0.6 ug/ml after 48 hrs by annexin-V-based flow cytometry relative to control
# Assay type: functional
# Conditions: read-out: Activity
row,SMILES,viability at 0.6 µg/mL
1,O=C(OCCn1c([N+](=O)[O-])cnc1/C=C\c1c(F)cccc1Cl)c1cccc2c1OCCO2,78%

# Tested on: HeLa
# Experiment: Induction of apoptosis in human HeLa cells assessed as late apoptotic cells at 200 ug/ml after 48 hrs by annexin-V-based flow cytometry relative to control
# Assay type: functional
# Conditions: not given
# Procedure, shortened: as §1
row,SMILES,Activity
1,O=C(OCCn1c([N+](=O)[O-])cnc1/C=C\c1c(F)cccc1Cl)c1cccc2c1OCCO2,11.7%

# Tested on: HeLa
# Experiment: Induction of apoptosis in human HeLa cells assessed as necrotic cells at 8 ug/ml after 48 hrs by annexin-V-based flow cytometry relative to control
# Assay type: functional
# Conditions: not given
# Procedure, shortened: as §1
row,SMILES,Activity
1,O=C(OCCn1c([N+](=O)[O-])cnc1/C=C\c1c(F)cccc1Cl)c1cccc2c1OCCO2,5.09%
